According to ChEMBL document CHEMBL5154772, “Biological Investigation of a Water-Soluble Isoginkgetin-Phosphate Analogue, Targeting the Spliceosome with In Vivo Antitumor Activity” (J Med Chem, 2022):
The source made the active and inactive calls. No cut-off for these calls is given here.

Legend:
[1] = AUC(0 to t) in Beagle dog at 26.76 mg/kg, iv administered as single dose measured up to 24 hrs; type: ADME, organism-based, Canis lupus familiaris; parameters: dose 26.76 mg/kg, time < 24 hrs, route iv; conditions: in vivo
Procedure, shortened: (§1)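 Single intravenous dose. Mice were male C57BL/6J, 12 per route; tail-vein blood was collected under sodium heparin, with 3 mice sampled at each pair of times (0.083/2, 0.25/4, 0.5/8, 1/24 h). Dogs were male beagles (n=3); jugular blood was collected under K2 EDTA predose and at 0.083, 0.25, 0.5, 1, 2, 4, 6, 8 and 24 h. Plasma was prepared from the samples.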

[2] = AUCextra in C57BL/6J mouse at 9.103 mg/kg, ip administered as single dose measured up to 24 hrs; type: ADME, organism-based; conditions: in vivo
Procedure, shortened: (§2)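 Single intraperitoneal dose in male C57BL/6J mice (12 per route). Tail-vein blood was collected under sodium heparin for plasma, with 3 mice sampled at each pair of times: 0.083/2, 0.25/4, 0.5/8 and 1/24 h. F denotes bioavailability.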

[3] = Toxicity in C57BL/6 mouse assessed as change in body weight at 50 mg/kg, ip administered as single dose and measured after 15 days (reference value: 23.5 to 24.2 g); type: organism-based; conditions: in vivo, 360 h, time 15 day
Procedure, shortened: (§3)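 Female C57BL/6 mice given one IP injection of 100 µL, at 50, 100, 250 or 500 mg/kg in sterile PBS, two mice per dose; PBS-injected controls. Behaviour checked right after and at 30 min. Body weight recorded every 2–3 days for 15 days, then liver, spleen and kidneys weighed.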

[4] = Toxicity in C57BL/6 mouse assessed as change in spleen weight at 500 mg/kg, ip administered as single dose and measured after 15 days (reference value: 0.1 to 0.2 g); type: organism-based; conditions: in vivo, 360 h, time 15 day; procedure, shortened: as §3
[5] = test system: HUVEC; test: Antiproliferative activity against human HUVEC cells assessed as decrease in cell viability at 10 uM measured after 72 hrs by MTT based colorimetric assay; type: functional
[6] = Metabolic stability in mouse liver microsomes assessed as parent compound remaining incubated for 45 mins in presence of NADPH by HPLC-MS/MS analysis; type: ADME, Microsome; conditions: read-out: Stability
Procedure, shortened: (§4)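 Incubation with mouse or human liver microsomes for 45 min, with or without NADPH. Remaining parent compound was quantified over time by HPLC-MS/MS and expressed as % remaining; intrinsic clearance is given in μL/min/mg protein.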

[7] = Metabolic stability in mouse liver microsomes assessed as parent compound remaining incubated for 45 mins in absence of NADPH by HPLC-MS/MS analysis; type: ADME, Microsome; conditions: read-out: Stability; procedure, shortened: as §4
[8] = Metabolic stability in human liver microsomes assessed as parent compound remaining incubated for 45 mins in absence of NADPH by HPLC-MS/MS analysis; type: ADME, Microsome; conditions: read-out: Stability; procedure, shortened: as §4
[9] = Metabolic stability in mouse liver microsomes assessed as intrinsic clearance incubated for 45 mins by HPLC-MS/MS analysis; type: ADME, Microsome; conditions: read-out: CLH; procedure, shortened: as §4
[10] = Metabolic stability in human liver microsomes assessed as intrinsic clearance incubated for 45 mins by HPLC-MS/MS analysis; type: ADME, Microsome; conditions: read-out: CLH; procedure, shortened: as §4
[11] = Stability in mouse plasma assessed as compound remaining incubated up to 2 hrs by HPLC-MS/MS analysis; type: ADME, cell-free; conditions: read-out: Stability
Procedure, shortened: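 Incubation in mouse or human plasma for up to 2 h, with compound remaining expressed as a percentage.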

[12] = Plasma protein binding in human assessed as unbound fraction at 2 uM by rapid equilibrium dialysis based LC-MS/MS analysis; type: ADME, cell-free
Procedure, shortened: (§5)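 Binding was measured at 2 μM in triplicate by rapid equilibrium dialysis (8K MWCO). Quantification was by UPLC-MS/MS on a phenyl column in positive ESI MRM mode (m/z 727>567), with an ammonium formate pH 5 / 1,5-DMHA mobile phase at 50 °C. Both unbound fraction (fu) and % bound are reported.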

[13] = Plasma protein binding in mouse at 2 uM by rapid equilibrium dialysis based LC-MS/MS analysis; type: ADME, cell-free; conditions: read-out: PPB (converted); procedure, shortened: as §5
[14] = biological target: Histamine H2 receptor (Homo sapiens) (UniProt P25021); test: Antagonist activity at HRH2 (unknown origin) at 10 uM; type: functional; parameters: scale not given: the % may be the effect or the level left; conditions: filed as antagonist
Procedure, shortened: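 Single-concentration safety screen at 10 μM across a 47-target panel. GPCRs were run in antagonist mode and enzymes in inhibitor mode.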

[15] = Cmax in C57BL/6J mouse at 9.103 mg/kg, ip administered as single dose measured up to 24 hrs; type: ADME, organism-based; parameters: time < 24 hrs, dose 9.103 mg/kg, route ip; conditions: in vivo; procedure, shortened: as §2
[16] = Cmax in C57BL/6J mouse at 0.711 mg/kg, iv administered as single dose measured up to 24 hrs; type: ADME, organism-based; parameters: time < 24 hrs, dose 0.711 mg/kg, route iv; conditions: in vivo; procedure, shortened: as §1
[17] = Tmax in Beagle dog at 26.76 mg/kg, iv administered as single dose measured up to 24 hrs; type: ADME, organism-based, Canis lupus familiaris; conditions: in vivo; procedure, shortened: as §1
[18] = Total clearance in C57BL/6J mouse at 0.711 mg/kg, iv administered as single dose measured up to 24 hrs; type: ADME, organism-based; conditions: in vivo; procedure, shortened: as §1
[19] = Total clearance in Beagle dog at 26.76 mg/kg, iv administered as single dose measured up to 24 hrs; type: ADME, organism-based, Canis lupus familiaris; conditions: in vivo; procedure, shortened: as §1
[20] = MRT(0 to t) in C57BL/6J mouse at 9.103 mg/kg, ip administered as single dose measured up to 24 hrs; type: ADME, organism-based; conditions: in vivo; procedure, shortened: as §2
[21] = MRT(0 to t) in C57BL/6J mouse at 0.711 mg/kg, iv administered as single dose measured up to 24 hrs; type: ADME, organism-based; conditions: in vivo; procedure, shortened: as §1
[22] = AUC(0 to t) in C57BL/6J mouse at 0.711 mg/kg, iv administered as single dose measured up to 24 hrs; type: ADME, organism-based; parameters: dose 0.711 mg/kg, time < 24 hrs, route iv; conditions: in vivo; procedure, shortened: as §1
[23] = AUCextra in C57BL/6J mouse at 0.711 mg/kg, iv administered as single dose measured up to 24 hrs; type: ADME, organism-based; conditions: in vivo; procedure, shortened: as §1
[24] = Toxicity in C57BL/6 mouse assessed as change in liver weight at 100 mg/kg, ip administered as single dose and measured after 15 days (reference value: 1.2 to 1.3 g); type: organism-based; conditions: in vivo, 360 h, time 15 day; procedure, shortened: as §3
[25] = Toxicity in C57BL/6 mouse assessed as change in kidney weight at 250 mg/kg, ip administered as single dose and measured after 15 days (reference value: 0.3 g); type: organism-based; conditions: in vivo, 360 h, time 15 day; procedure, shortened: as §3
[26] = test system: MCA-205; test: Antitumor activity against mouse wild type MCA-205 cells implanted in C57BL/6 mouse assessed as decrease in tumor growth pretreatment at 2.5 mg/kg,iv administered starting from day 7 post inoculation at five days interval upto 17 days relative to control; type: functional, organism-based; conditions: time <= 17.0 day
Procedure, shortened: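 MCA205 WT fibrosarcoma cells were inoculated subcutaneously into the right flank of female C57BL/6 mice. Dosing was 2.5 mg/kg iv from day 7 post-inoculation, repeated every 5 days until day 17; controls were untreated. Tumor area was recorded every 3–4 days up to ethical limits, and tumor size was measured at killing. Analysis was by one-way ANOVA.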

[27] = test system: MCA-205; test: Antitumour activity against mouse wild type MCA-205 cells implanted in C57BL/6 mouse assessed as decrease in tumour growth at 5 mg/kg,IT administered starting from day 7 post inoculation and thrice a week for 2 weeks; type: functional, organism-based
Procedure, shortened: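 MCA205 WT fibrosarcoma cells were inoculated subcutaneously into the right flank of female C57BL/6 mice. Dosing was 5 mg/kg intratumoral, three times per week for two weeks, starting day 7 post-inoculation; controls were untreated. Tumor area was recorded every 3–4 days, and tumor size was measured at killing. Analysis was by one-way ANOVA.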

[28] = biological target: Prostaglandin G/H synthase 1 (Homo sapiens) (UniProt P23219); test: Inhibition of COX1 (unknown origin) at 10 uM

Sequence of Histamine H2 receptor (Homo sapiens) (P25021 whole entry): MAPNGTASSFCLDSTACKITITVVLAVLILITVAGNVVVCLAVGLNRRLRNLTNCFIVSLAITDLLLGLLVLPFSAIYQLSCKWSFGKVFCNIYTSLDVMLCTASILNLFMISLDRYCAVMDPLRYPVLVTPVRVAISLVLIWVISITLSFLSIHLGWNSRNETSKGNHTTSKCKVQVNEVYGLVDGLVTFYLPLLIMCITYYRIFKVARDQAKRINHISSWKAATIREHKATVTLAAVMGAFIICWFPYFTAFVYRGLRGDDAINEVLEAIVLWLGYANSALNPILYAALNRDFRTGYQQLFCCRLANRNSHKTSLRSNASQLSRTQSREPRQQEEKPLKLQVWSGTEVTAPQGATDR

## COc1ccc(-c2cc(=O)c3c(O)cc(OP(=O)([O-])[O-])c(-c4cc(-c5cc(=O)c6c(O)cc(OP(=O)([O-])[O-])cc6o5)ccc4OC)c3o2)cc1.[Na+].[Na+].[Na+].[Na+]
[1]
  AUC(0-t) at 24 h: 655 µg·h/mL
[2]
  %AUCextra: 1.3%
[3]
  Activity: 19.5 g
[4]
  Activity: 0.1 g
[5]
  Activity: 25%
[6]
  remaining at 0.75 h: 82.3%
[7]
  remaining at 0.75 h: 72.4%
[8]
  remaining at 0.75 h: 64.7%
[9]
  microsomal CLint: 8 µL/min/mg
[10]
  microsomal CLint: 11 µL/min/mg
[11]
  remaining at 2 h: 98.1%
[12]
  fraction unbound at 2 µM: 0.02
[13]
  fraction unbound at 2 µM: 0.019
[14]
  Activity: 40%
[15]
  Cmax: 2080 ng/mL
[16]
  Cmax: 323 ng/mL
[17]
  Tmax: 5 min
[18]
  clearance: 133 mL/min/kg
[19]
  clearance: 0.69 mL/min/kg
[20]
  MRT last at 24 h: 42 min
[21]
  MRT last at 24 h: 54 min
[22]
  AUC(0-t) at 24 h: 0.0888 µg·h/mL
[23]
  %AUCextra: 15.2%
[24]
  Activity: 1 g
[25]
  Activity: 0.1 g
[26]
  Activity: Active
[27]
  Activity: Active
[28]
  inhibition: 52.8%
